Assay results from article PMC6675461 (Bioorganic & medicinal chemistry, 2009).
Read-outs that look alike come from different tables or passages of the source.

What was measured:
[1] = test system: three melanoma cell lines (B16-F1, A375, WM-164); assay: SRB assay, average over melanoma cell lines and selectivity vs fibroblast; assay type: cell-based, human, mouse; conditions: Fibroblast
DU 145 cells = assay: SRB antiproliferative assay, DU 145 prostate cancer cells; assay type: cell-based, human; conditions: Homo sapiens, DU-145, 96 h, read-out: IC50 ± SEM DU 145
Outline: (§1)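 Prostate cancer cells were grown in RPMI1640 with 10% FBS at 37 °C, 5% CO2. Cells were fixed with 10% TCA and stained with 0.4% SRB, and absorbance was read at 540 nm. IC50 came from nonlinear regression of % survival versus concentration.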

A375 melanoma tumors = assay: A375 melanoma xenograft in athymic nude mice; assay type: in vivo; conditions: nude mice, treatment groups
LNCaP cells [2] = assay: SRB antiproliferative assay, LNCaP prostate cancer cells; assay type: cell-based, human; conditions: Homo sapiens, LNCaP, 96 h, read-out: IC50 ± SEM LNCaP
Outline: as §1

A375 cells [3] = assay: Melanoma colony-formation assay; assay type: cell-based, human; conditions: 14 days
Outline: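 A375 cells were plated at colony-forming density (2000 per well) in DMEM with FBS and antibiotic-antimycotic at 37 °C, 5% CO2. Test compound was added at 2, […], with matching DMSO dilution as vehicle control. After 14 days' growth, colonies were stained with 0.1% […] for 30 min, rinsed and counted with an automated colony counter.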

[4] = test system: NCI-60 human tumor cell lines; assay: NCI-60 human tumor cell line anticancer drug screen; assay type: cell-based
LNCaP cells [5] = assay: Flow cytometric cell cycle analysis, LNCaP; assay type: cell-based, human; conditions: tested 1, 5, 10, 20 μM, 48 h
PPC-1 cells = assay: SRB antiproliferative assay, PPC-1 prostate cancer cells; assay type: cell-based, human; conditions: Homo sapiens, PPC-1, 96 h, read-out: IC50 ± SEM PPC-1
Outline: as §1

A375 cells [6] = assay: Flow cytometric cell cycle analysis, A375; assay type: cell-based, human; conditions: A375, tested 1, 5, 10, 20 μM, 48 h
LPA3 = target: T1, LPA3 (Homo sapiens, UniProt Q9UBY5); assay: FLIPR intracellular calcium mobilization assay, LPA3-transfected Chem-1 cells; assay type: cell-based
T1 sequence (Q9UBY5 1-353): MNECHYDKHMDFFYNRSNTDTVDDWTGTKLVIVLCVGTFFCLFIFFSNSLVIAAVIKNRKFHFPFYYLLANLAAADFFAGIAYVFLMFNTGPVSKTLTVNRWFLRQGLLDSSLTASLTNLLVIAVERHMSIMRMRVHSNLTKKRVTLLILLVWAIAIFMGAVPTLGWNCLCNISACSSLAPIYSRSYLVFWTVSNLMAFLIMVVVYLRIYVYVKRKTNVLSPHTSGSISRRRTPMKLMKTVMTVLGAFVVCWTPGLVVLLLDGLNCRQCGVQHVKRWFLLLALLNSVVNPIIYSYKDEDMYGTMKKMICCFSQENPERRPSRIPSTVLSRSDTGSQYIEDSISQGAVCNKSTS

LPA5 = LPA5 (Homo sapiens, UniProt Q9H1C0); assay: FLIPR intracellular calcium mobilization assay, LPA5-transfected Chem-1 cells; assay type: cell-based
Sequence of LPA5 (Q9H1C0 whole entry, species assumed): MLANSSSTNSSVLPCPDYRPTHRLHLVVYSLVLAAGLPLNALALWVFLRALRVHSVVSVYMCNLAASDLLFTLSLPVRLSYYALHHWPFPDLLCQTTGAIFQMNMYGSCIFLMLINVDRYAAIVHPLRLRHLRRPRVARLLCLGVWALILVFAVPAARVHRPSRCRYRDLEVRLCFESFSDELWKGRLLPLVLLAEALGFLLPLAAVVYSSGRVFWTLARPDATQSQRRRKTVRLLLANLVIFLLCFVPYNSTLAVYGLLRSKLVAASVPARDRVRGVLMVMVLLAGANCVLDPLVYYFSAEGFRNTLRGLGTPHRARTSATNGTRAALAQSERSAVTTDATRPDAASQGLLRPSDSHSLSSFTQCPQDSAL

RH7777 cells = assay: SRB assay, RH7777 control cells; assay type: cell-based; conditions: Homo sapiens, RH7777, 96 h, read-out: IC50 ± SEM RH7777
Outline: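 PC-3 cells were grown in RPMI1640 with 10% FBS, and RH7777 cells in DMEM with 10% FBS, both at 37 °C, 5% CO2. Cells were fixed with 10% TCA, stained with 0.4% SRB and read at 540 nm. IC50 came from nonlinear regression of % survival versus concentration.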

LPA1 = LPA1 (Homo sapiens, UniProt Q92633); assay: FLIPR intracellular calcium mobilization assay, LPA1-transfected Chem-1 cells; assay type: cell-based
Sequence of LPA1 (Q92633 whole entry, species assumed): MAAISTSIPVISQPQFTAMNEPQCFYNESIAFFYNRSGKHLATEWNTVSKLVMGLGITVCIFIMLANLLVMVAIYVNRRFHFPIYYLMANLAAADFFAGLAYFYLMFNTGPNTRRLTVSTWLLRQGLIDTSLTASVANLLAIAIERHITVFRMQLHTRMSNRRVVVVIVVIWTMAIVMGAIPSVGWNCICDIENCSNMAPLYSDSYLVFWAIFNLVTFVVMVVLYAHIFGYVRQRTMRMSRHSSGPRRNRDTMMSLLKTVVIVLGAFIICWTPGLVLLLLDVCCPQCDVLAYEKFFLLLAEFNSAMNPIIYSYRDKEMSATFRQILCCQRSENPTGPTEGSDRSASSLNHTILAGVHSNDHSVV

PC-3 cells = assay: SRB antiproliferative assay, PC-3 prostate cancer cells; assay type: cell-based, human; conditions: Homo sapiens, PC-3, 96 h, read-out: IC50 ± SEM PC-3
[7] = read-out: Aver. (average IC50 of three melanoma cells IC50s)
[8] = against oleoyl-LPA at EC80, top concentration 10 μM
[9] = top concentration 10 μM, 15% activation of oleoyl-LPA Emax = agonist

Compound	IC50 [1, 7] [nM]	IC50 (DU 145 cells) [nM]	IC50 (LNCaP cells [2]) [nM]	inhibition of A375 colony formation (A375 cells [3]; 2 μM)	inhibition of A375 colony formation (A375 cells [3]; 100 μM)	concentration at which accumulation of cells in sub-G1 phase became apparent (LNCaP cells [5]) [µM]	IC50 (PPC-1 cells) [nM]	concentration at which accumulation of cells in sub-G1 phase became apparent (A375 cells [6]) [µM]	other results
CCCCCCCCCCCCCCCCNC(=O)[C@@H]1CSC(c2ccc(NC(C)=O)cc2)N1 (mixture of isomers) [Compound 1b, (2RS,4R)-2-(4-Acetylamino-phenyl)-thiazolidine-4-carboxylic acid hexadecylamide]	1800	1700 ± 100	1000 ± 100	effectively inhibit	completely inhibited	5	400 ± 100	5	IC50 ([1]; read-out: IC50 range over melanoma cell lines): 700 to 2100 nM; body weight change during the experiment (A375 melanoma tumors): no significant body weight loss; GI50 ([4]; read-out: GI50 melanoma): 130 to 1480 nM; GI50 ([4]; read-out: GI50 prostate cancer): 170 to 270 nM; GI50 ([4]; read-out: GI50 range, all nine types of cancer cells): 120 to 10900 nM
CCCCCCCCCCCCCCCCNC(=O)[C@@H]1CSC(c2cc(OC)c(OC)c(OC)c2)N1 (mixture of isomers) [Compound 3ad, (2RS,4R)-2-(3,4,5-Trimethoxy-phenyl)-thiazolidine-4-carboxylic acid hexadecylamide]	1200	1700 ± 100	800 ± 100	effectively inhibit	completely inhibited	5	400 ± 100	5	antagonist activity on LPA3, in words (LPA3; [8]): did not exhibit any dose-dependent antagonist activity; agonist activity on LPA3, in words (LPA3; [9]): did not exhibit any dose-dependent agonist activity; antagonist activity on LPA5, in words (LPA5; [8]): did not exhibit any dose-dependent antagonist activity; agonist activity on LPA5, in words (LPA5; [9]): did not exhibit any dose-dependent agonist activity; IC50 (RH7777 cells): 7200 ± 100 nM; inhibition of A375 colony formation (A375 cells [3]; 20 μM): almost completely inhibited; antagonist activity on LPA1, in words (LPA1; [8]): did not exhibit any dose-dependent antagonist activity; agonist activity on LPA1, in words (LPA1; [9]): did not exhibit any dose-dependent agonist activity; IC50 (PC-3 cells): 1800 ± 100 nM
